Data: ChEMBL document CHEMBL1165966, “ppGpp analogues inhibit synthetase activity of Rel proteins from Gram-negative and Gram-positive bacteria” (Bioorg Med Chem, 2010)
Positions count from the first letter of the chain named. Active and inactive are the calls of the source. The calls are words filed in the database; no cut-off is given here.

Experiments:
[1] = biological target: T1, Bifunctional (p)ppGpp synthase/hydrolase RelA (Streptococcus dysgalactiae subsp. equisimilis) (UniProt Q54089); assay: Inhibition of synthetic activity of Streptococcus equisimilis RelA assessed as inhibition of (p)ppGpp accumulation at 5 to 10 mM after 5 mins
T1 sequence (whole entry): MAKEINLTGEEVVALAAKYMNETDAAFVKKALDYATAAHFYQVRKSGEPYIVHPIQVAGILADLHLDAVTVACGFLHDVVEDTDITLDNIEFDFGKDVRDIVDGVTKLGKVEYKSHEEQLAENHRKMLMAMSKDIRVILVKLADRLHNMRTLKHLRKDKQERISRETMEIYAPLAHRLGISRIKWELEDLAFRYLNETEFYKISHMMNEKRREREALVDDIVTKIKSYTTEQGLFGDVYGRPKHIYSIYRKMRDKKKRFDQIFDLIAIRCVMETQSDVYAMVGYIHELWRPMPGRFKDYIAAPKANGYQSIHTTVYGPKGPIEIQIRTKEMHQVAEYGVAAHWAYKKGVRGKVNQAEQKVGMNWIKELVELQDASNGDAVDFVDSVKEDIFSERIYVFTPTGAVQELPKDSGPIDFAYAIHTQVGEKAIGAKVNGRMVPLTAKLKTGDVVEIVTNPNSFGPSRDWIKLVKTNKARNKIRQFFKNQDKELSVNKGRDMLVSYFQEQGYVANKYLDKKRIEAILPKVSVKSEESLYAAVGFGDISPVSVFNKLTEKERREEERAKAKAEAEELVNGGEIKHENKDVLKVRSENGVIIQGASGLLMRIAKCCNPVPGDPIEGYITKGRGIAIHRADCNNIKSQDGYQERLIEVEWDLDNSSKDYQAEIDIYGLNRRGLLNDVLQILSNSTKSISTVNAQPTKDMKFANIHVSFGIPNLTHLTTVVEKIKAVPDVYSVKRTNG

[2] = biological target: T2, GTP pyrophosphokinase (Escherichia coli K-12) (UniProt P0AG20); assay: Inhibition of synthetic activity of Escherichia coli RelA assessed as inhibition of (p)ppGpp accumulation at 5 to 10 mM after 60 mins
T2 sequence (whole entry): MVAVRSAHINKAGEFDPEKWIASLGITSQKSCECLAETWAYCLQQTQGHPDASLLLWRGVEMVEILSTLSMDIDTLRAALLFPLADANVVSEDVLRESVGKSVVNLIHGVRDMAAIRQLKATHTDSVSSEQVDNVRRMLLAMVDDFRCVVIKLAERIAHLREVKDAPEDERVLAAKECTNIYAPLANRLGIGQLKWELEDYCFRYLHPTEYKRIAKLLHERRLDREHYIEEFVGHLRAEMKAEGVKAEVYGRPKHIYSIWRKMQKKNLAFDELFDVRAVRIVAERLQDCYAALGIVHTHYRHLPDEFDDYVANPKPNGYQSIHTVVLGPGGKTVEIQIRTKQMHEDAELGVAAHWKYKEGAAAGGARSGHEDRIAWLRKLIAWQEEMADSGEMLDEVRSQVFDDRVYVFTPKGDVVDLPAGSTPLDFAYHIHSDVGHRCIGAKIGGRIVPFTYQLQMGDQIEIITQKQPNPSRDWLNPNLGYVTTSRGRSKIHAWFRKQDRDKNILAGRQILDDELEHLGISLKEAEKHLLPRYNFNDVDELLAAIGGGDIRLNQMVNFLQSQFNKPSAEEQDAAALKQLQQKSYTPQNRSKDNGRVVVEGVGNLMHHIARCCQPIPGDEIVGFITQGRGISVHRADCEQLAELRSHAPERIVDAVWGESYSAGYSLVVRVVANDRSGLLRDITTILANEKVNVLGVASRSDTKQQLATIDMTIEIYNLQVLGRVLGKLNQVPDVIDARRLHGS

Escherichia coli = assay: Inhibition of synthetic activity of Escherichia coli RelA C638F mutant at 1 to 10 mM
Method in brief: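 Analogue was added at 1, 5 or 10 mM in duplicate lanes. The buffer was Tris–HCl pH 7.4 containing DTT, MgCl2, KCl and (NH4)2SO4. Reactions ran at room temperature and were stopped with formic acid.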

[3] = test system: T3, GTP pyrophosphokinase (Escherichia coli K-12), P0AG20 [G251E]; assay: Inhibition of Escherichia coli RelA G251E mutant dissociation from ribosome at 1 to 10 mM after 4 hrs by chemiluminescence assay
T3 sequence (whole entry): T2 sequence (whole entry) with G251E
Method in brief: (§1)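 Ribosomes were isolated through a 40% sucrose cushion from E. coli grown in LB at 37 °C. RelA plus ribosomes and analogue at 1–10 mM were centrifuged 4 h at 32,000 rpm, 4 °C, and split into soluble and ribosomal fractions. Ribosomal fractions were run on 12% SDS-PAGE, blotted to PVDF and probed with anti-His antibody (1:10,000).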

[4] = biological target: T2, GTP pyrophosphokinase (Escherichia coli K-12); assay: Inhibition of Escherichia coli RelA dissociation from ribosome assessed as increase in bound protein at 1 to 10 mM after 4 hrs by chemiluminescence assay relative to control; method in brief: as §1
[5] = biological target: T2, GTP pyrophosphokinase (Escherichia coli K-12); assay: Inhibition of Escherichia coli RelA dissociation from L11 mutated ribosome assessed as increase in bound protein at 1 to 10 mM after 4 hrs by chemiluminescence assay relative to control; method in brief: as §1
[6] = biological target: T1, Bifunctional (p)ppGpp synthase/hydrolase RelA (Streptococcus dysgalactiae subsp. equisimilis); assay: Inhibition of synthetic activity of Streptococcus equisimilis RelA assessed as inhibition of (p)ppGpp accumulation at 0.5 mM after 5 mins
[7] = biological target: T2, GTP pyrophosphokinase (Escherichia coli K-12); assay: Inhibition of Escherichia coli RelA catalytic site at 5 mM in presence of increasing concentration of GTP
Method in brief: (§2)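 The buffer was Tris–HCl pH 7.4 with DTT, MgCl2, KCl and (NH4)2SO4. Analogue was held at 5 mM while GTP or ATP was raised. Reactions ran 60 min at room temperature, were stopped with formic acid, and (p)ppGpp accumulation was the read-out.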

[8] = biological target: T2, GTP pyrophosphokinase (Escherichia coli K-12); assay: Inhibition of Escherichia coli RelA catalytic site at 5 mM in presence of increasing concentration of ATP; method in brief: as §2
[9] = biological target: T1, Bifunctional (p)ppGpp synthase/hydrolase RelA (Streptococcus dysgalactiae subsp. equisimilis); assay: Inhibition of Streptococcus equisimilis RelA catalytic site at 5 mM in presence of increasing concentration of GTP
[10] = biological target: T1, Bifunctional (p)ppGpp synthase/hydrolase RelA (Streptococcus dysgalactiae subsp. equisimilis); assay: Inhibition of Streptococcus equisimilis RelA catalytic site at 5 mM in presence of increasing concentration of ATP
[11] = biological target: T2, GTP pyrophosphokinase (Escherichia coli K-12); assay: Inhibition of synthetic activity of Escherichia coli RelA assessed as inhibition of (p)ppGpp accumulation at > 1 mM after 60 mins
[12] = biological target: T2, GTP pyrophosphokinase (Escherichia coli K-12); assay: Inhibition of synthetic activity of Escherichia coli RelA assessed as inhibition of (p)ppGpp accumulation at 0.1 to 0.5 mM after 60 mins

Row | SMILES | inhibition [1] | inhibition [2] | also measured
1 | Nc1nc2c(ncn2[C@@H]2O[C@H](COP(=O)(O)CP(=O)(O)O)[C@@H](O)[C@H]2O)c(=O)[nH]1 | Active | Active | 
2 | CC1(C)O[C@@H]2[C@H](O1)[C@@H](COP(=O)(O)CP(=O)(O)O)O[C@H]2n1cnc2c(=O)[nH]c(N)nc21 | Active | Active | 
3 | Nc1nc2c(ncn2[C@@H]2O[C@H](COP(=O)(O)CP(=O)(O)O)[C@@H](OP(=O)(O)CP(=O)(O)O)[C@H]2O)c(=O)[nH]1 | Active | Active | 
4 | Nc1nc2c(ncn2[C@H]2C[C@H](OP(=O)(O)CP(=O)(O)O)[C@@H](CO)O2)c(=O)[nH]1 | Active | Active | 
5 | Nc1nc2c(ncn2[C@H]2C[C@H](OP(=O)(O)CP(=O)(O)O)[C@@H](COP(=O)(O)CP(=O)(O)O)O2)c(=O)[nH]1 | Active | Active | inhibition (Escherichia coli): Active; inhibition [3]: inactive; fold change (FC) [4]: 3; inhibition [5]: inactive; inhibition [6]: > 50%; inhibition [7]: inactive; inhibition [8]: Active; inhibition [9]: inactive; inhibition [10]: Active; inhibition [11]: > 50%; inhibition [12]: inactive
6 | CC(C)C(=O)Nc1nc2c(ncn2[C@@H]2O[C@H](COP(=O)(O)CP(=O)(O)O)[C@@H](OP(=O)(O)CP(=O)(O)O)[C@H]2O)c(=O)[nH]1 | Active | Active | 
7 | CC(C)C(=O)Nc1nc2c(ncn2[C@@H]2O[C@H](COP(=O)(O)CP(=O)(O)O)[C@@H](OP(=O)(O)CP(=O)(O)O)[C@H]2O[Si](C)(C)C(C)(C)C)c(=O)[nH]1 | Active | Active | 
